Reference: ChEMBL document CHEMBL1139395 (J Med Chem, 2008)
≈ marks a conversion by molar mass, not a printed value.

Key:
Haemophilus influenzae = test: Antibacterial activity against Haemophilus influenzae ATCC 51907; type: functional
Staphylococcus aureus [1] = test: Antibacterial activity against Staphylococcus aureus ATCC 29213 in absence of human serum; type: functional
Staphylococcus aureus [2] = test: Antibacterial activity against Staphylococcus aureus ATCC 29213 in presence of human serum; type: functional
Outline: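 Broth microdilution MIC per CLSI methods (modified), with human serum added to the liquid medium at a final 50% for S. aureus ATCC 29213.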

[3] = Inhibition of Escherichia coli DNA gyrase
[4] = Inhibition of Escherichia coli topoisomerase 4
Streptococcus pneumoniae [5] = test: Antibacterial activity against Streptococcus pneumoniae ATCC 10015; type: functional
DNA gyrase = DNA gyrase (Staphylococcus aureus, UniProt P0A0K8+P20831); test: Inhibition of Staphylococcus aureus DNA gyrase; type: protein-complex assay
[6] = Volume of distribution at steady state in Sprague-Dawley rat; type: ADME, organism-based; conditions: in vivo, read-out: Vdss
Streptococcus pneumoniae [7] = test: Antibacterial activity against Streptococcus pneumoniae ATCC 6303; type: functional
[8] = Half life in Sprague-Dawley rat; type: ADME, organism-based; conditions: in vivo
Staphylococcus aureus [9] = test: Antibacterial activity against Staphylococcus aureus ATCC 29213-infected Sprague-Dawley rat assessed as reduction in bacterial density in thigh tissue at 50 mg/kg, iv administered 2 hrs after bacterial challenge measured at 8 hrs postinfection; type: functional
Outline: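 Neutropenic male Sprague-Dawley rats (175-200 g); cyclophosphamide ip 150 mg/kg at day -4 and 50 mg/kg at day -1. Infection was 0.2 mL of 1 × 10⁷ CFU/mL S. aureus ATCC 29213 in saline, im into the thigh. Single iv tail-vein bolus at 2 h postinfection, D5W vehicle. Thighs homogenized for CFU 6 h post-dose; 0 h controls taken at 2 h. Mean log₁₀ CFU ± SEM; one-way ANOVA with Dunnett's test.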

Streptococcus pneumoniae [10] = test: Antibacterial activity against Streptococcus pneumoniae ATCC 6303-infeceted Sprague-Dawley rat assessed as reduction in lung bacterial density at 50 mg/kg, po administered twice at 18 and 26 hrs after bacterial challenge measured at 72 hrs postinfection; type: functional
Outline: (§1)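 Male Sprague-Dawley rats (185-224 g), anesthetized, infected intratracheally with 0.2 mL (0.9 × 10⁷ CFU) S. pneumoniae ATCC 6303 serotype 3 grown overnight in enriched broth. Oral dosing in D5W at 18 and 26 h postinfection, 10 per group. Lungs homogenized for CFU at 72 h; mean log₁₀ CFU ± SEM against vehicle controls.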

[11] = Bioavailability in Sprague-Dawley rat; type: ADME, organism-based; conditions: in vivo
Streptococcus pneumoniae [12] = test: Antibacterial activity against Streptococcus pneumoniae ATCC 6303-infeceted Sprague-Dawley rat assessed as reduction in lung bacterial density at 25 mg/kg, po administered twice at 18 and 26 hrs after bacterial challenge measured at 72 hrs postinfection; type: functional; outline: as §1
[13] = Clearance in Sprague-Dawley rat; type: ADME, organism-based; conditions: in vivo

DNA gyrase, sequence (P0A0K8 whole entry): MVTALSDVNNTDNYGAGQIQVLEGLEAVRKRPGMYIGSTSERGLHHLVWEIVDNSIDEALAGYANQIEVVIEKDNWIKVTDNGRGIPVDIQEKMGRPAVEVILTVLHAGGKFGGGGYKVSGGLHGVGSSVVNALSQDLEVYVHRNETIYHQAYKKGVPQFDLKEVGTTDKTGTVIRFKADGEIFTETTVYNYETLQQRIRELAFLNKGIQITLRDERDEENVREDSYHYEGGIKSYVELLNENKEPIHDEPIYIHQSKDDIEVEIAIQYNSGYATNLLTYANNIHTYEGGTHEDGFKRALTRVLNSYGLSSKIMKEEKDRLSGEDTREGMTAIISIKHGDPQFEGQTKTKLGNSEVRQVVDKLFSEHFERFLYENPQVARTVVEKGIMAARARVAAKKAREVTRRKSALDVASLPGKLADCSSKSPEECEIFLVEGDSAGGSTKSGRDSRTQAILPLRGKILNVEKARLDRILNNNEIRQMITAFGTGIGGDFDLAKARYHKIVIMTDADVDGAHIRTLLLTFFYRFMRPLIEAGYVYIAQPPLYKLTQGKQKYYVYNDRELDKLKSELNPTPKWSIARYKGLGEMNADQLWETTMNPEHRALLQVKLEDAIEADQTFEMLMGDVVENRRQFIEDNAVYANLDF
DNA gyrase, sequence (P20831 whole entry): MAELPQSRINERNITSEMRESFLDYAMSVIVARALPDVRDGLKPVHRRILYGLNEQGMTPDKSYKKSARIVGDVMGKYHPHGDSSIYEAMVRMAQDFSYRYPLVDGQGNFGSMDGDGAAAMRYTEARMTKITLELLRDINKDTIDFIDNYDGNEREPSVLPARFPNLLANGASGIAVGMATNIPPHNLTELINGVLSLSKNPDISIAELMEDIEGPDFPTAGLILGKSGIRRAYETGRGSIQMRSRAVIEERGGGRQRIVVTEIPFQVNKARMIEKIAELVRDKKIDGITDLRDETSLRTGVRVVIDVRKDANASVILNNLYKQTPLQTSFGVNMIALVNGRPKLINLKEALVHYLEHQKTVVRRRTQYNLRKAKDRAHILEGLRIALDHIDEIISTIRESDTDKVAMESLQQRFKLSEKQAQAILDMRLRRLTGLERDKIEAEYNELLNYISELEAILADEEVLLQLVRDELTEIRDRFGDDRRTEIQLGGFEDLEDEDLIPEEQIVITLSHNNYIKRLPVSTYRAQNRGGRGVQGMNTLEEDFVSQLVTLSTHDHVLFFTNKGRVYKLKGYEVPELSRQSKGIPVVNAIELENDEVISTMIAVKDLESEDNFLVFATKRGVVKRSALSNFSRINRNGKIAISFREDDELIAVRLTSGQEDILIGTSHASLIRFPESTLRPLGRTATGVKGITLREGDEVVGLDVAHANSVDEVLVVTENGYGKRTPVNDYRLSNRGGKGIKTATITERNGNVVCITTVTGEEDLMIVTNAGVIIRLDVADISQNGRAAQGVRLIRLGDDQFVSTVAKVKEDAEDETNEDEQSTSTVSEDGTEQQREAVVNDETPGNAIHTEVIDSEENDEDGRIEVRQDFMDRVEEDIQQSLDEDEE

CCNC(=O)Nc1nc2cc(-c3cncnc3)cc(-n3cccn3)c2[nH]1
MIC (Haemophilus influenzae): 0.25 µg/mL (≈ 0.718 µM)
MIC (Staphylococcus aureus [1]): 0.031 µg/mL (≈ 0.089 µM)
MIC (Staphylococcus aureus [2]): 0.25 µg/mL
Ki [3]: < 4 nM
Ki [4]: 58 nM
MIC (Streptococcus pneumoniae [5]): < 0.008 µg/mL
Ki (DNA gyrase): 16 nM

CCNC(=O)Nc1nc2cc(-n3cnc(C(=O)NC4CC4)c3)c(F)cc2[nH]1
MIC (Haemophilus influenzae): 4 µg/mL (≈ 10.8 µM)
MIC (Staphylococcus aureus [1]): 4 µg/mL (≈ 10.8 µM)
MIC (Staphylococcus aureus [2]): 8 µg/mL
Ki [3]: < 4 nM
Ki [4]: 78 nM
MIC (Streptococcus pneumoniae [5]): 0.063 µg/mL (≈ 0.17 µM)
Ki (DNA gyrase): 10 nM

CCNC(=O)Nc1nc2cc(-c3ccccc3)ccc2[nH]1
MIC (Haemophilus influenzae): > 16 µg/mL
MIC (Staphylococcus aureus [1]): > 16 µg/mL
MIC (Staphylococcus aureus [2]): > 16 µg/mL
Ki [3]: 400 nM
Ki [4]: 9500 nM
MIC (Streptococcus pneumoniae [5]): > 16 µg/mL
Ki (DNA gyrase): 470 nM

CCNC(=O)Nc1nc2cc(-n3cnc(C(=O)NC4CC4)c3)cc(-c3ccccn3)c2[nH]1
MIC (Haemophilus influenzae): 0.125 µg/mL (≈ 0.29 µM)
MIC (Staphylococcus aureus [1]): 0.063 µg/mL (≈ 0.146 µM)
MIC (Staphylococcus aureus [2]): 0.25 µg/mL
Ki [3]: < 4 nM
Ki [4]: 7 nM
MIC (Streptococcus pneumoniae [5]): 0.002 µg/mL (≈ 0.00465 µM)
Ki (DNA gyrase): 12 nM

CCNC(=O)Nc1nc2cc(-c3cncnc3)ccc2[nH]1
MIC (Haemophilus influenzae): 2 µg/mL (≈ 7.08 µM)
MIC (Staphylococcus aureus [1]): 4 µg/mL (≈ 14.2 µM)
MIC (Staphylococcus aureus [2]): 4 µg/mL
Ki [3]: 20 nM
Ki [4]: 1100 nM
MIC (Streptococcus pneumoniae [5]): 0.5 µg/mL (≈ 1.77 µM)
Ki (DNA gyrase): 49 nM

CCNC(=O)Nc1nc2cc(-c3cccnc3)cc(-c3ccccn3)c2[nH]1
MIC (Haemophilus influenzae): 2 µg/mL (≈ 5.58 µM)
MIC (Staphylococcus aureus [1]): 0.031 µg/mL (≈ 0.0865 µM)
MIC (Staphylococcus aureus [2]): 2 µg/mL
Ki [3]: < 4 nM
Ki [4]: 14 nM
MIC (Streptococcus pneumoniae [5]): 0.004 µg/mL (≈ 0.0112 µM)
Ki (DNA gyrase): 7 nM

CCNC(=O)Nc1nc2cc(-c3cccnc3)cc(-c3ncccc3F)c2[nH]1
MIC (Haemophilus influenzae): 1 µg/mL (≈ 2.66 µM)
MIC (Staphylococcus aureus [1]): 0.031 µg/mL (≈ 0.0824 µM)
Vd [6]: 1.6 L/kg
MIC (Staphylococcus aureus [2]): 0.5 µg/mL
MIC (Streptococcus pneumoniae [7]): 0.008 µg/mL (≈ 0.0213 µM)
half-life [8]: 42 min
log10cfu (Staphylococcus aureus [9]): 1.5
log10cfu (Streptococcus pneumoniae [10]): 5.6
Ki [3]: < 4 nM
Ki [4]: 23 nM
bioavailability [11]: 88.4%
MIC (Streptococcus pneumoniae [5]): 0.004 µg/mL (≈ 0.0106 µM)
log10cfu (Streptococcus pneumoniae [12]): 4.8
clearance [13]: 14.4 mL/min/kg
Ki (DNA gyrase): 14 nM

CCNC(=O)Nc1nc2cc(-c3ccn(C)c(=O)c3)cc(-c3ncccc3F)c2[nH]1
MIC (Haemophilus influenzae): 0.125 µg/mL (≈ 0.308 µM)
MIC (Staphylococcus aureus [1]): 0.016 µg/mL (≈ 0.0394 µM)
MIC (Staphylococcus aureus [2]): 0.032 µg/mL
Ki [3]: < 4 nM
Ki [4]: 11 nM
MIC (Streptococcus pneumoniae [5]): < 0.008 µg/mL
Ki (DNA gyrase): 23 nM

CCNC(=O)Nc1nc2cc(-c3cnc(OC)nc3)c(OC)cc2[nH]1
MIC (Haemophilus influenzae): 4 µg/mL (≈ 11.7 µM)
MIC (Staphylococcus aureus [1]): 2 µg/mL (≈ 5.84 µM)
MIC (Staphylococcus aureus [2]): 8 µg/mL
Ki [3]: 15 nM
Ki [4]: 680 nM
MIC (Streptococcus pneumoniae [5]): 0.125 µg/mL (≈ 0.365 µM)
Ki (DNA gyrase): 44 nM

CCNC(=O)Nc1nc2cc(-c3cccnc3)c(C)cc2[nH]1
MIC (Haemophilus influenzae): 16 µg/mL (≈ 54.2 µM)
MIC (Staphylococcus aureus [1]): 16 µg/mL (≈ 54.2 µM)
MIC (Staphylococcus aureus [2]): > 16 µg/mL
Ki [3]: 61 nM
Ki [4]: 1400 nM
MIC (Streptococcus pneumoniae [5]): 0.5 µg/mL (≈ 1.69 µM)
Ki (DNA gyrase): 85 nM

CCNC(=O)Nc1nc2cc(-c3cccnc3)ccc2[nH]1
MIC (Haemophilus influenzae): 16 µg/mL (≈ 56.9 µM)
MIC (Staphylococcus aureus [1]): 16 µg/mL (≈ 56.9 µM)
MIC (Staphylococcus aureus [2]): > 16 µg/mL
Ki [3]: 81 nM
Ki [4]: 2300 nM
MIC (Streptococcus pneumoniae [5]): 2 µg/mL (≈ 7.11 µM)
Ki (DNA gyrase): 130 nM

CCNC(=O)Nc1nc2cc(-c3cccnc3)c(F)cc2[nH]1
MIC (Haemophilus influenzae): 16 µg/mL (≈ 53.5 µM)
MIC (Staphylococcus aureus [1]): 1 µg/mL (≈ 3.34 µM)
MIC (Staphylococcus aureus [2]): 16 µg/mL
Ki [3]: 33 nM
Ki [4]: 680 nM
MIC (Streptococcus pneumoniae [5]): 0.25 µg/mL (≈ 0.835 µM)
Ki (DNA gyrase): 38 nM

CCOC(=O)Nc1nc2cc(/C=C/c3ccc(O)cc3)ccc2[nH]1
MIC (Haemophilus influenzae): > 16 µg/mL
MIC (Staphylococcus aureus [1]): > 16 µg/mL
MIC (Staphylococcus aureus [2]): > 16 µg/mL
Ki [3]: 20000 nM
Ki [4]: > 60000 nM
MIC (Streptococcus pneumoniae [5]): > 16 µg/mL
Ki (DNA gyrase): 2000 nM

CCNC(=O)Nc1nc2cc(-n3cnc(C(=O)NC4CC4)c3)cc(-n3cccn3)c2[nH]1
MIC (Haemophilus influenzae): 0.25 µg/mL (≈ 0.596 µM)
MIC (Staphylococcus aureus [1]): 0.5 µg/mL (≈ 1.19 µM)
MIC (Staphylococcus aureus [2]): 4 µg/mL
Ki [3]: < 4 nM
Ki [4]: 12 nM
MIC (Streptococcus pneumoniae [5]): 0.003 µg/mL (≈ 0.00715 µM)
Ki (DNA gyrase): 10 nM

CC(=O)NC[C@H]1CN(c2ccc(N3CCOCC3)c(F)c2)C(=O)O1 [LINEZOLID]
MIC (Streptococcus pneumoniae [7]): 0.4 µg/mL (≈ 1.19 µM)
log10cfu (Streptococcus pneumoniae [10]): 5.9
log10cfu (Streptococcus pneumoniae [12]): 2.5

CCNC(=O)Nc1nc2cc(-c3cccnc3)c(N3CCCCC3)cc2[nH]1
MIC (Haemophilus influenzae): > 16 µg/mL
MIC (Staphylococcus aureus [1]): 16 µg/mL (≈ 43.9 µM)
MIC (Staphylococcus aureus [2]): > 16 µg/mL
Ki [3]: 120 nM
Ki [4]: 3300 nM
MIC (Streptococcus pneumoniae [5]): 2 µg/mL (≈ 5.49 µM)
Ki (DNA gyrase): 81 nM

CCNC(=O)Nc1nc2cc(-c3cccnc3)cc(OCc3ccccc3)c2[nH]1
MIC (Haemophilus influenzae): > 16 µg/mL
MIC (Staphylococcus aureus [1]): 2 µg/mL (≈ 5.16 µM)
MIC (Staphylococcus aureus [2]): > 16 µg/mL
Ki [3]: 18 nM
Ki [4]: 390 nM
MIC (Streptococcus pneumoniae [5]): 1 µg/mL (≈ 2.58 µM)
Ki (DNA gyrase): 35 nM

CCNC(=O)Nc1nc2cc(-c3cccnc3)cc(-n3cccn3)c2[nH]1
MIC (Haemophilus influenzae): 1 µg/mL (≈ 2.88 µM)
MIC (Staphylococcus aureus [1]): 0.063 µg/mL (≈ 0.181 µM)
MIC (Staphylococcus aureus [2]): 4 µg/mL
Ki [3]: < 4 nM
Ki [4]: 46 nM
MIC (Streptococcus pneumoniae [5]): 0.008 µg/mL (≈ 0.023 µM)
Ki (DNA gyrase): 15 nM

CO[C@@H]1[C@@H](OC(N)=O)[C@@H](O)[C@H](Oc2ccc3c(O)c(NC(=O)c4ccc(O)c(CC=C(C)C)c4)c(=O)oc3c2C)OC1(C)C [NOVOBIOCIN]
MIC (Haemophilus influenzae): 0.063 µg/mL (≈ 0.103 µM)
MIC (Staphylococcus aureus [1]): 0.125 µg/mL (≈ 0.204 µM)
MIC (Staphylococcus aureus [2]): > 16 µg/mL
MIC (Streptococcus pneumoniae [5]): 2 µg/mL (≈ 3.26 µM)

CCNC(=O)Nc1nc2cc(-c3cccnc3)cc(C(=O)NC)c2[nH]1
MIC (Haemophilus influenzae): 16 µg/mL (≈ 47.3 µM)
MIC (Staphylococcus aureus [1]): 16 µg/mL (≈ 47.3 µM)
MIC (Staphylococcus aureus [2]): > 16 µg/mL
Ki [3]: 5 nM
Ki [4]: 150 nM
MIC (Streptococcus pneumoniae [5]): 0.063 µg/mL (≈ 0.186 µM)
Ki (DNA gyrase): 26 nM

CCNC(=O)Nc1nc2cc(-c3cccnc3)cc(-c3cccnc3)c2[nH]1
MIC (Haemophilus influenzae): > 16 µg/mL
MIC (Staphylococcus aureus [1]): 4 µg/mL (≈ 11.2 µM)
MIC (Staphylococcus aureus [2]): 16 µg/mL
Ki [3]: 6 nM
Ki [4]: 1300 nM
MIC (Streptococcus pneumoniae [5]): 0.5 µg/mL (≈ 1.4 µM)
Ki (DNA gyrase): 17 nM

CCNC(=O)Nc1nc2cc(-c3cccnc3)c(OC)cc2[nH]1
MIC (Haemophilus influenzae): > 16 µg/mL
MIC (Staphylococcus aureus [1]): 16 µg/mL (≈ 51.4 µM)
MIC (Staphylococcus aureus [2]): > 16 µg/mL
Ki [3]: 130 nM
Ki [4]: 3500 nM
MIC (Streptococcus pneumoniae [5]): 2 µg/mL (≈ 6.42 µM)
Ki (DNA gyrase): 190 nM

CCNC(=O)Nc1nc2cc(-c3cccnc3)cc(C(=O)OC)c2[nH]1
MIC (Haemophilus influenzae): 0.5 µg/mL (≈ 1.47 µM)
MIC (Staphylococcus aureus [1]): 0.063 µg/mL (≈ 0.186 µM)
MIC (Staphylococcus aureus [2]): 0.5 µg/mL
Ki [3]: < 4 nM
Ki [4]: 35 nM
MIC (Streptococcus pneumoniae [5]): 0.016 µg/mL (≈ 0.0471 µM)
Ki (DNA gyrase): 8 nM
